Tests used:
A549 [1] = test: Induction of apoptosis in human A549 cells assessed as necrotic cells at 25 uM after 72 hrs by annexinV-APC/7-AAD staining based flow cytometry (Rvb =0.41%); type: functional
A549 [2] = test: Antiproliferative activity against human A549 cells after 72 hrs by MTT assay; type: functional, cell-based; details: A549, 72 h
Summary of the method: (§1)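 Cells seeded at 5×10^4/well, grown 24 h at 37 °C in 5% CO₂, then exposed to compounds dissolved in DMSO at a range of concentrations for 72 h. MTT (5 mg/mL in PBS) added for 4 h, then OD read at 570 nm. IC50 taken from dose-response curves, mean ± S.D. of three independent experiments.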

A549 [3] = test: Induction of apoptosis in human A549 cells assessed as late apoptotic cells at 1 uM after 72 hrs by annexinV-APC/7-AAD staining based flow cytometry (reference value: 1.81%); type: functional
A549 [4] = test: Induction of apoptosis in human A549 cells assessed as viable cells at 1 uM after 72 hrs by annexinV-APC/7-AAD staining based flow cytometry (reference value: 92.08%); type: functional; details: A549, 72 h, read-out: Activity
A549 [5] = test: Induction of apoptosis in human A549 cells assessed as viable cells at 5 uM after 72 hrs by annexinV-APC/7-AAD staining based flow cytometry (Rvb =92.08%); type: functional; details: A549, 72 h, read-out: Activity
A549 [6] = test: Induction of apoptosis in human A549 cells assessed as late apoptotic cells at 25 uM after 72 hrs by annexinV-APC/7-AAD staining based flow cytometry (reference value: 1.81%); type: functional
A549 [7] = test: Induction of apoptosis in human A549 cells assessed as late apoptotic cells at 5 uM after 72 hrs by annexinV-APC/7-AAD staining based flow cytometry (reference value: 1.81%); type: functional
A549 [8] = test: Cell cycle arrest in human A549 cells assessed as accumulation at G2 phase at 1 uM after 72 hrs by propidium iodide staining based flow cytometry (reference value: 3.88%); type: functional
[9] = target: T1, Prostaglandin G/H synthase 1 (Bos taurus, UniProt O62664); test: Inhibition of COX1 in calf endotheliocyte assessed as 6keto-PGF1alpha production pretreated for 20 mins followed by addition of 10 uM arachidonic acid as substrate for 20 mins by radioimmuno assay
T1 sequence (O62664 whole entry): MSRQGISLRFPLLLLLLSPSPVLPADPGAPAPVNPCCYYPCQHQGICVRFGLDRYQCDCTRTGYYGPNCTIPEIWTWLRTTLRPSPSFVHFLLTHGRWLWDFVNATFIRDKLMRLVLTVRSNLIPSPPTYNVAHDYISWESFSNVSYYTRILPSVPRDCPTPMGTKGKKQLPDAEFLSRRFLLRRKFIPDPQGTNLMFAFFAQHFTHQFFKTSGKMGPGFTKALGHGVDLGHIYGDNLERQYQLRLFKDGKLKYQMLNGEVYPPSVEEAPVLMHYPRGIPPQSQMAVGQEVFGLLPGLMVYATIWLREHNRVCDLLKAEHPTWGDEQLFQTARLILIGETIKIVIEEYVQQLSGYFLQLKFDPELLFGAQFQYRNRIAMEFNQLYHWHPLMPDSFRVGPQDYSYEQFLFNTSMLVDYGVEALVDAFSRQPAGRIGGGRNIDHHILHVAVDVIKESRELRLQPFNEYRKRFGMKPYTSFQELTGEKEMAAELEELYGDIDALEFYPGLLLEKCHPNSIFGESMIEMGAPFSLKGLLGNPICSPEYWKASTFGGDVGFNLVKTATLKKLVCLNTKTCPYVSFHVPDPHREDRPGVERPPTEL
Summary of the method: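 Endothelial cells from neonatal calf thoracic aorta plated at 1.0×10^6 in DMEM with 10% FBS and grown 24 h at 37 °C in 5% CO₂. Compound or DMSO added for 20 min, then arachidonic acid (10 μM) for another 20 min. 6-keto-PGF1α in the medium quantified by radioimmunoassay. IC50 is the mean of four determinations.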

A549 [10] = test: Cell cycle arrest in human A549 cells assessed as accumulation at G1 phase at 1 uM after 72 hrs by propidium iodide staining based flow cytometry (reference value: 53.66%); type: functional
[11] = Antiproliferative activity against human Caco2 cells after 72 hrs by MTT assay; type: functional, cell-based; details: Caco-2, 72 h; summary of the method: as §1
A549 [12] = test: Induction of apoptosis in human A549 cells assessed as necrotic cells at 1 uM after 72 hrs by annexinV-APC/7-AAD staining based flow cytometry (reference value: 0.41%); type: functional
A549 [13] = test: Induction of apoptosis in human A549 cells after 3 days by annexinV-APC/7-AAD staining based flow cytometry; type: functional, cell-based
A549 [14] = test: Induction of apoptosis in human A549 cells assessed as early apoptotic cells at 1 uM after 72 hrs by annexinV-APC/7-AAD staining based flow cytometry (reference value: 5.7%); type: functional
A549 [15] = test: Induction of apoptosis in human A549 cells assessed as necrotic cells at 5 uM after 72 hrs by annexinV-APC/7-AAD staining based flow cytometry (reference value: 0.41%); type: functional
A549 [16] = test: Induction of apoptosis in human A549 cells assessed as early apoptotic cells at 25 uM after 72 hrs by annexinV-APC/7-AAD staining based flow cytometry (reference value: 5.7%); type: functional
A549 [17] = test: Induction of apoptosis in human A549 cells assessed as viable cells at 25 uM after 72 hrs by annexinV-APC/7-AAD staining based flow cytometry (reference value: 92.08%); type: functional; details: A549, 72 h, read-out: Activity
A549 [18] = test: Cell cycle arrest in human A549 cells assessed as accumulation at G2 phase at 25 uM after 72 hrs by propidium iodide staining based flow cytometry (reference value: 3.88%); type: functional
A549 [19] = test: Cell cycle arrest in human A549 cells assessed as accumulation at S phase at 5 uM after 72 hrs by propidium iodide staining based flow cytometry (reference value: 42.46%); type: functional
[20] = Antiproliferative activity against human PC3 cells after 72 hrs by MTT assay; type: functional, cell-based; details: PC-3, 72 h; summary of the method: as §1
A549 [21] = test: Cell cycle arrest in human A549 cells assessed as accumulation at G2 phase after 72 hrs by propidium iodide staining based flow cytometry; type: functional
A549 [22] = test: Cell cycle arrest in human A549 cells assessed as accumulation at G1 phase at 25 uM after 72 hrs by propidium iodide staining based flow cytometry (reference value: 53.66%); type: functional
A549 [23] = test: Cell cycle arrest in human A549 cells assessed as accumulation at G2 phase at 5 uM after 72 hrs by propidium iodide staining based flow cytometry (reference value: 3.88%); type: functional
A549 [24] = test: Cell cycle arrest in human A549 cells assessed as accumulation at G1 phase at 5 uM after 72 hrs by propidium iodide staining based flow cytometry (reference value: 53.66%); type: functional
[25] = Selectivity index, ratio of IC50 for rat COX2 to IC50 for calf COX1
Summary of the method: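 Ratio of COX-2 IC50 to COX-1 IC50. COX-2 was measured in rat peritoneal macrophages: 1.0×10^6/well in RPMI 1640 with 5% FCS, grown 24 h, COX-1 inactivated with 1 mM aspirin, COX-2 induced with LPS 1 µg/mL for 6 h, compound added for 30 min, then arachidonic acid 10 µM for 20 min, PGE2 read by EIA. COX-1 was measured in calf aortic endothelial cells by 6-keto-PGF1α radioimmunoassay.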

IC50 (A549 [2]): 9.52 µM
IC50 [9]: 12.6 µM
Ratio IC50 [25]: 0.014
Structure (SMILES): CS(=O)(=O)c1ccc(-c2nc(SCCCOC(=O)/C=C/c3ccc(O)c(O)c3)nn2-c2ccc(F)cc2)cc1
Activity (A549 [1]): 1.51%
Activity (A549 [3]): 3.13%
viability at 1 µM (A549 [4]): 86.2%
viability at 5 µM (A549 [5]): 67.8%
Activity (A549 [6]): 6.15%
Activity (A549 [7]): 6.37%
Activity (A549 [8]): 7.24%
Activity (A549 [10]): 49.85%
IC50 [11]: 11.2 µM
Activity (A549 [12]): 0.91%
Activity (A549 [13]): Dose-dependent effect
Activity (A549 [14]): 9.73%
Activity (A549 [15]): 2.14%
Activity (A549 [16]): 37.2%
viability at 25 µM (A549 [17]): 55.1%
Activity (A549 [18]): 20.53%
Activity (A549 [19]): 40.9%
IC50 [20]: 10.1 µM
Activity (A549 [21]): Dose-dependent effect
Activity (A549 [22]): 47.29%
Activity (A549 [23]): 13.76%
Activity (A549 [24]): 45.34%

— ChEMBL document CHEMBL3745688, “Discovery of novel hybrids of diaryl-1,2,4-triazoles and caffeic acid as dual inhibitors of cyclooxygenase-2 and 5-lipoxygenase for cancer therapy” (Eur J Med Chem, 2016)
